This is a sample that favours compounds with a hit; in the whole collection about 2.2% have one here.
FN deposition inh: fibronectin deposition inhibition; AH1F fibroblasts, Alexa488-fibronectin deposition fluorescence, overnight; inhibition, % at 12.6 µM; 350,000 tested, 0.086% active; AID 743247;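 active means mean inhibition across replicates of 30% or more, regardless of how many single replicates reach that level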;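 further: positive control wells lacked labelled fibronectin entirely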
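Material – AH1F fibroblast monolayer, labelled fibronectin deposition · Reagent – labelled fibronectin 24 nM · Timing – 1 h adhesion, overnight exposure · Measured by – fluorescence at 485 nm excitation, 525 nm emission · Read-out – inhibition of fibronectin deposition signal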
SIRT5 block: sirtuin-5 (human) deacylase inhibition; AID 652115; inhibition, % at 15 µM; 330,000 tested, 1.1% active; Purified SirT5, succinyl-peptide AMC, trypsin-coupled fluorescence; in the data active means inhibition above about 15%
FGF22 binding: binders of recombinant human FGF22 by thermal shift | 340,000 tested, 1.5% active | Q9HCT0 | SYPRO orange fluorescence; percent of sucrose octasulfate shift, DMSO zero | activity (Tm shift, normalised), % at 9.99 µM;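 active means mean Tm shift, scaled 0 neutral to 100 positive control, at about 1.3% or above, every replicate too, limit read from the data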
ERAP1 HTS inh: inhibitors of human ERAP1 aminopeptidase; Q9NZ08; recombinant ERAP1, Leu-AMC fluorescence, 60 min; inhibition, % at 10.7 µM; 340,000 tested, 0.15% active;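 active means mean replicate inhibition of at least 30%, or all replicates individually reaching that 30% level; inactive means mean below 30% and not every replicate reaching it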;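 further: 0% = neutral control wells and 100% = L-leucinethiol positive control wells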
Target sequence (Q9NZ08 whole entry, looked up): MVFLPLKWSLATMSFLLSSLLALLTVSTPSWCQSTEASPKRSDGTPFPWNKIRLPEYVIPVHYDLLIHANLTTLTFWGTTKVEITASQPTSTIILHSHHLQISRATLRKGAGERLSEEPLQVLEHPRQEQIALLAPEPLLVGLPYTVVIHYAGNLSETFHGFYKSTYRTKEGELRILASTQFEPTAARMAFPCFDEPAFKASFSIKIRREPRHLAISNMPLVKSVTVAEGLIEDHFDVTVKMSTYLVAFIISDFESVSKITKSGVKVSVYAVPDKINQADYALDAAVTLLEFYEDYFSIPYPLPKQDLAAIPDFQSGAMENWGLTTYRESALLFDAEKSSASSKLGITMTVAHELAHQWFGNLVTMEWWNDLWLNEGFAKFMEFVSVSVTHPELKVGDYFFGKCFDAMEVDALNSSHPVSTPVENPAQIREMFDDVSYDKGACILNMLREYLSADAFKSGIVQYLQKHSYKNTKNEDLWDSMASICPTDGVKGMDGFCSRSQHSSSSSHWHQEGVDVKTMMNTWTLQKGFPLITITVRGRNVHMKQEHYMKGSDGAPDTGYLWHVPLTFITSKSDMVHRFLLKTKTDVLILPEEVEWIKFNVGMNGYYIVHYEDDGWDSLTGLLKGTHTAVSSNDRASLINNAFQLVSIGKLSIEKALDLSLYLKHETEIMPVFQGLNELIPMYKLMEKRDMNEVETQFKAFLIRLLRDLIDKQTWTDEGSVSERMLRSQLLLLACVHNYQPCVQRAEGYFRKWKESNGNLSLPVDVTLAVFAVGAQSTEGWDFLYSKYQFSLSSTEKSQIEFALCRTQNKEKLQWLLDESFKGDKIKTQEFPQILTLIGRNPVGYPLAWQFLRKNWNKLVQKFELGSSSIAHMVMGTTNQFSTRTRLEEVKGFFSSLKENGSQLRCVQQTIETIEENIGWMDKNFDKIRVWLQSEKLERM
PGC1a acetyl inh: lowers PGC1a acetylation signal in U2OS cells | AlphaScreen anti-acetyl-lysine; with virally co-expressed GCN5 acetyltransferase | inhibition, % at 15.6 µM | 350,000 tested, 0.17% active;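 active means every replicate shows inhibition of at least 40%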;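 further: 0% = neutral control wells and 100% = positive control wells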
The depositor's hits bear a star.

Results for CNc1nc(Cl)nc2ncn(C)c12 ?
FN deposition inh: 8; SIRT5 block: 16*; FGF22 binding: 0; ERAP1 HTS inh: -6; PGC1a acetyl inh: 16

How did CO[C@@H]1CN(C)C(=O)c2ccc(NC(=O)Cc3ccccc3)cc2OC[C@H](C)N(C(=O)c2ccccc2F)C[C@@H]1C do in these assays?
FN deposition inh: 11; SIRT5 block: 8; FGF22 binding: 0; PGC1a acetyl inh: 6

How did Cc1cccc(N2CCN(S(=O)(=O)c3cn(C)cn3)CC2)c1C do in these assays?
FN deposition inh: 43*; SIRT5 block: -3; FGF22 binding: 0; ERAP1 HTS inh: -6; PGC1a acetyl inh: -7

How did CO[C@H]1CC[C@H]2CCOc3c(C#N)cccc3C(=O)N(C)C[C@H](C)C(=O)N(C)C[C@H]1O2 do in these assays?
FN deposition inh: 6; SIRT5 block: 1; FGF22 binding: 0; ERAP1 HTS inh: 3; PGC1a acetyl inh: 6

Results for COc1ccc(S(=O)(=O)NCCc2nnc3ccc(SCC(=O)Nc4cc(C)on4)nn23)cc1 ?
FN deposition inh: 4; SIRT5 block: -2; FGF22 binding: 0; ERAP1 HTS inh: -3

Results for CC(=O)NC(C)c1nc2ccccc2n1CC(=O)N1C(C)CCCC1C (stereo not given) ?
SIRT5 block: 1; FGF22 binding: 44*; ERAP1 HTS inh: 1

What do the screens show for `COc1ccc(S(=O)(=O)Nc2ccc3c(c2)C(=O)N([C@H](C)CO)C[C@@H](C)[C@H](CN(C)S(=O)(=O)c2ccccc2)OCCCC[C@@H](C)O3)cc1`?
SIRT5 block: 19*; FGF22 binding: -1; ERAP1 HTS inh: 2; PGC1a acetyl inh: -6

What do the screens show for `CCCC(=O)N1CCC2(CC1)CN(C(=O)Nc1c(C)noc1C)[C@H](CO)c1c2c2ccc(OC)cc2n1C`?
SIRT5 block: -4; FGF22 binding: 0; ERAP1 HTS inh: 1; PGC1a acetyl inh: 3

Results for CCOC(=O)c1csc(NC(=O)c2cc(=O)c3ccccc3o2)n1 ?
FN deposition inh: 7; SIRT5 block: 0; FGF22 binding: 1; ERAP1 HTS inh: 4

How did C[C@@H]1CN([C@@H](C)CO)C(=O)c2cc(-c3cccnc3)cnc2O[C@H]1CN(C)C(=O)Nc1ccc2c(c1)OCO2 do in these assays?
FN deposition inh: -6; SIRT5 block: 32*; FGF22 binding: 0; ERAP1 HTS inh: -1; PGC1a acetyl inh: -1

Results for C[C@H](CO)N1C[C@H](C)[C@H](CN(C)C(=O)CCCN(C)C)OCCCC[C@H](C)Oc2ccc(NC(=O)c3ccccc3)cc2C1=O ?
SIRT5 block: -3; FGF22 binding: 0; ERAP1 HTS inh: -2; PGC1a acetyl inh: 5

Results for CCCCCC1(C)NC(=S)N(c2ccccc2)N1 (stereo not given) ?
FN deposition inh: 2; SIRT5 block: -3; FGF22 binding: 44*; ERAP1 HTS inh: 7; PGC1a acetyl inh: -3

What do the screens show for `CC(=O)Nc1ccc2c(c1)C(=O)N(C)C[C@H](C)[C@H](CN(C)C(=O)NC(C)C)O2`?
FN deposition inh: 3

How did COc1ccc(CN(C)C[C@@H]2Oc3c(NC(=O)Nc4c(C)noc4C)cccc3C(=O)N([C@H](C)CO)C[C@H]2C)cc1 do in these assays?
SIRT5 block: -3; FGF22 binding: 0; ERAP1 HTS inh: 2; PGC1a acetyl inh: 4

Results for O=C1C(=Cc2cn(-c3ccccc3)nc2-c2ccc(OCc3ccc(Cl)cc3)cc2)SC(=S)N1CCS(=O)(=O)O ?
FN deposition inh: 2; SIRT5 block: 37*; FGF22 binding: 41; ERAP1 HTS inh: 6

Results for COc1cc(/C=C2\NC(=O)NC2=O)cc(Br)c1OC ?
FN deposition inh: 2; SIRT5 block: 17*; FGF22 binding: 0; ERAP1 HTS inh: -1

How did C[C@@H]1CCc2cnnn2COC[C@@H](Cc2ccccc2)NC1=O do in these assays?
FN deposition inh: -1; SIRT5 block: 2; FGF22 binding: 0; ERAP1 HTS inh: 4

How did N#Cc1ccsc1NC(=O)CN1CCN(Cc2ccccc2)CC1 do in these assays?
FN deposition inh: 20; SIRT5 block: -2; FGF22 binding: 43*; ERAP1 HTS inh: -1; PGC1a acetyl inh: 0

How did CN(C)S(=O)(=O)c1ccc(C(=O)NCCN2C(=O)S/C(=C\c3cccnc3)C2=O)cc1 do in these assays?
FN deposition inh: 6; SIRT5 block: -2; FGF22 binding: 43*; ERAP1 HTS inh: 1

How did O=C(NC1CCC1)[C@@H]1[C@@H](CO)[C@@H]2Cn3c(ccc(-c4ccncc4)c3=O)[C@@H]2N1CCc1ccccc1 do in these assays?
SIRT5 block: 0; ERAP1 HTS inh: 1

What do the screens show for `COc1cc(C=O)ccc1OS(=O)(=O)c1ccc(NC(C)=O)cc1`?
FN deposition inh: 16; SIRT5 block: -6; FGF22 binding: 1.9*; ERAP1 HTS inh: 0; PGC1a acetyl inh: 2

What do the screens show for `COC(=O)c1ccc2c(c1)NC(=O)CS2`?
FN deposition inh: 14; SIRT5 block: 0; FGF22 binding: 0; ERAP1 HTS inh: 6; PGC1a acetyl inh: 8

How did CCN1CCN(C(=O)/C=C/c2ccc(F)cc2)CC1 do in these assays?
FN deposition inh: -4; SIRT5 block: 18*; FGF22 binding: 0; PGC1a acetyl inh: 7

What do the screens show for `COC(=O)CC/C(=N/Nc1ccc(Cl)c(Cl)c1)C(=O)OC`?
FN deposition inh: 27; SIRT5 block: 8; FGF22 binding: 43*; ERAP1 HTS inh: 19; PGC1a acetyl inh: -5

Results for CNC[C@@H]1Oc2c(NS(=O)(=O)c3ccc(C)cc3)cccc2C(=O)N([C@H](C)CO)C[C@@H]1C ?
SIRT5 block: -4; FGF22 binding: 0; ERAP1 HTS inh: 0; PGC1a acetyl inh: -2

How did Cc1cc(C)cc(NC(=O)C2CC(=O)n3ncnc3N2)c1 (stereo not given) do in these assays?
FN deposition inh: 8; SIRT5 block: -1; FGF22 binding: 1; PGC1a acetyl inh: -8

How did Cc1ccc([C@H]2C[C@H](O)[C@@H](n3cc(COC(=O)c4ccccc4)nn3)CN2C(=O)c2cccs2)cc1 do in these assays?
FN deposition inh: 9; SIRT5 block: 17*; FGF22 binding: 0; ERAP1 HTS inh: 0; PGC1a acetyl inh: -1

What do the screens show for `O=C(C[C@@H]1CC[C@H](NC(=O)CCN2CCCCC2)[C@@H](CO)O1)Nc1nccs1`?
FN deposition inh: 1; PGC1a acetyl inh: -5

What do the screens show for `CC(Cl)c1cc(-c2ncc(C(F)(F)F)cc2Cl)no1` (stereo not given)?
FN deposition inh: 5; SIRT5 block: 4; FGF22 binding: 44*; ERAP1 HTS inh: -2

Bioassay records as filed in PubChem BioAssay.
